For eight compounds, MIC results are on record in ChEMBL document CHEMBL1130082, “5,6-Cis-penems: broad-spectrum anti-methicillin-resistant Staphylococcus aureus beta-lactam antibiotics” (1997).

Molecules are shown by their SMILES. Converted amounts (≈) assume the structure as drawn.

Holding throughout (format): functional
For one experiment, the system named is Citrobacter freundii. The experiment is described as follows: Minimum inhibitory concentration was determined in heart infusion agar medium against […] organism Citrobacter freundii GN7391. In a few lines: (§1)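 Agar dilution on heart infusion agar, inoculum 10^6 cells/mL, incubated 24 h at 37 °C; the MIC is read as the lowest concentration that inhibits growth.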

The subject of the next experiment is Bacillus subtilis. Briefly: Minimum inhibitory concentration was determined in heart infusion agar medium against Bacillus subtilis ATCC 6633. In a few lines: as §1
In experiment [1] the test system is Escherichia coli. The experiment is described as follows: Minimum inhibitory concentration was determined in heart infusion agar medium against Escherichia coli NIHJ JC-2. The procedure, abridged:
as §1

Experiment [2] deals with Escherichia coli. Briefly: Minimum inhibitory concentration was determined in heart infusion agar medium against […] organism Escherichia coli KC-14/RGN 823. The procedure, abridged:
as §1

The subject of the next experiment is Enterobacter cloacae. Briefly: Minimum inhibitory concentration was determined in heart infusion agar medium against […] organism Enterobacter cloacae NTCC9394. In a few lines:
as §1

The subject of experiment [3] is Staphylococcus aureus. The experiment is described as follows: Minimum inhibitory concentration was determined in heart infusion agar medium against Staphylococcus aureus 209P JC-1. In a few lines: as §1
Experiment [4] deals with Staphylococcus aureus. The experiment is described as follows: Minimum inhibitory concentration was determined in heart infusion agar medium against Staphylococcus aureus(MRSA). The procedure, abridged: as §1
Another experiment has as its system Proteus vulgaris. Briefly: Minimum inhibitory concentration was determined in heart infusion agar medium against Proteus vulgaris GN 7919. In a few lines: as §1
For the next experiment, the system named is Enterococcus faecalis. Briefly: Minimum inhibitory concentration was determined in heart infusion agar medium against Enterococcus faecalis ATCC 19433. In a few lines: as §1
A further experiment deals with Pseudomonas aeruginosa. The experiment is described as follows: Minimum inhibitory concentration was determined in heart infusion agar medium against Pseudomonas aeruginosa PAO-1. In a few lines:
as §1

For the next experiment, the system named is Klebsiella pneumoniae. The experiment is described as follows: Minimum inhibitory concentration was determined in heart infusion agar medium against Klebsiella pneumoniae PCI 602. The procedure, abridged: as §1
For another experiment, the system named is Serratia marcescens. The experiment is described as follows: Minimum inhibitory concentration was determined in heart infusion agar medium against Serratia marcescens IAM 1136. In a few lines: as §1

Consider `CC[C@H](O)[C@@H]1C(=O)N2C(C(=O)[O-])=C(S[C@@H]3CCN(CC(=O)c4ccccc4)C3)S[C@H]12.[Na+]`, for which the minimal inhibitory concentration (MIC) was 6.25 µg/mL with Citrobacter freundii; less than 0.025 µg/mL against Bacillus subtilis; 0.2 µg/mL in the experiment on Escherichia coli [1]; 0.78 µg/mL against Escherichia coli [2]; 0.39 µg/mL in the experiment with Enterobacter cloacae; 0.1 µg/mL against Staphylococcus aureus [3]. Further, the minimal inhibitory concentration (MIC) stood at 3.13 µg/mL in the experiment on Staphylococcus aureus [4]; 0.78 µg/mL in the experiment with Proteus vulgaris; 0.78 µg/mL in the experiment with Enterococcus faecalis; 6.25 µg/mL against Pseudomonas aeruginosa; 0.1 µg/mL in the experiment with Klebsiella pneumoniae; 1.56 µg/mL with Serratia marcescens.

Consider `CC[C@H](O)[C@@H]1C(=O)N2C(C(=O)[O-])=C([C@H]3CCCO3)S[C@H]12.[Na+]`, for which the MIC against Citrobacter freundii was greater than 100 µg/mL; against Bacillus subtilis, 0.05 µg/mL; against Escherichia coli [1] it was 3.13 µg/mL; against Escherichia coli [2], greater than 100 µg/mL; in the experiment on Enterobacter cloacae, greater than 100 µg/mL; against Staphylococcus aureus [3] it was 0.39 µg/mL. The MIC against Staphylococcus aureus [4] is 6.25 µg/mL; against Proteus vulgaris it was 1.56 µg/mL; with Enterococcus faecalis, 0.39 µg/mL; against Pseudomonas aeruginosa, greater than 100 µg/mL; in the experiment with Klebsiella pneumoniae, 1.56 µg/mL; in the experiment on Serratia marcescens, 25 µg/mL.

For `CC[C@@H](O)[C@H]1C(=O)N2C(C(=O)[O-])=C([C@H]3CCCO3)S[C@H]12.[Na+]`, the minimal inhibitory concentration (MIC) in the experiment on Citrobacter freundii is greater than 100 µg/mL; in the experiment on Bacillus subtilis, 0.78 µg/mL; in the experiment on Escherichia coli [1], 100 µg/mL; in the experiment with Escherichia coli [2] it was 12.5 µg/mL; against Enterobacter cloacae, greater than 100 µg/mL; against Staphylococcus aureus [3], 0.78 µg/mL. The MIC is greater than 100 µg/mL in the experiment with Staphylococcus aureus [4]; 25 µg/mL with Proteus vulgaris; 25 µg/mL in the experiment with Enterococcus faecalis; greater than 100 µg/mL in the experiment with Pseudomonas aeruginosa; 12.5 µg/mL against Klebsiella pneumoniae; greater than 100 µg/mL with Serratia marcescens.

Turning to `CC[C@H](O)[C@@H]1C(=O)N2C(C(=O)[O-])=C(c3ccccc3)S[C@H]12.[Na+]`, the MIC was greater than 100 µg/mL against Citrobacter freundii; 0.2 µg/mL against Bacillus subtilis; 25 µg/mL against Escherichia coli [1]; 50 µg/mL with Escherichia coli [2]; greater than 100 µg/mL with Enterobacter cloacae; 0.78 µg/mL in the experiment on Staphylococcus aureus [3]. Besides, the minimal inhibitory concentration (MIC) in the experiment with Staphylococcus aureus [4] amounted to 12.5 µg/mL; against Proteus vulgaris, 1.56 µg/mL; with Enterococcus faecalis it was 0.2 µg/mL; against Pseudomonas aeruginosa, 100 µg/mL; with Klebsiella pneumoniae, 6.25 µg/mL; against Serratia marcescens, 50 µg/mL.

For `CC[C@H](O)[C@@H]1C(=O)N2C(C(=O)[O-])=C(S[C@@H]3CCNC3)S[C@H]12.[Na+]`, the minimal inhibitory concentration (MIC) worked out at 6.25 µg/mL in the experiment on Citrobacter freundii; 0.05 µg/mL with Bacillus subtilis; 0.2 µg/mL against Escherichia coli [1]; 0.78 µg/mL in the experiment on Escherichia coli [2]; 0.78 µg/mL in the experiment with Enterobacter cloacae; 0.1 µg/mL with Staphylococcus aureus [3]. The MIC against Staphylococcus aureus [4] was 3.13 µg/mL; against Proteus vulgaris it was 0.78 µg/mL; against Enterococcus faecalis, 1.56 µg/mL; with Pseudomonas aeruginosa, 12.5 µg/mL; in the experiment with Klebsiella pneumoniae, 0.39 µg/mL; with Serratia marcescens it was 3.13 µg/mL.

Turning to `CC(O)[C@H]1C(=O)N2C(C(=O)O)=C(SCCNC=N)C[C@H]12` (single isomer, unassigned) [IMIPENEM ANHYDROUS], the MIC with Citrobacter freundii is 0.39 µg/mL (≈ 1.3 µM); in the experiment with Bacillus subtilis it was less than 0.025 µg/mL; with Escherichia coli [1] it was 0.2 µg/mL (≈ 0.668 µM); in the experiment on Escherichia coli [2], 0.1 µg/mL (≈ 0.334 µM); in the experiment with Enterobacter cloacae, 0.2 µg/mL (≈ 0.668 µM); in the experiment on Staphylococcus aureus [3], less than 0.025 µg/mL. The MIC in the experiment with Staphylococcus aureus [4] was greater than 100 µg/mL; against Proteus vulgaris, 3.13 µg/mL (≈ 10.5 µM); in the experiment with Enterococcus faecalis it was 0.78 µg/mL (≈ 2.61 µM); with Pseudomonas aeruginosa, 1.56 µg/mL (≈ 5.21 µM); in the experiment with Klebsiella pneumoniae, 0.2 µg/mL (≈ 0.668 µM); with Serratia marcescens, 0.78 µg/mL (≈ 2.61 µM).

With `C[C@@H](O)[C@H]1C(=O)N2C(C(=O)[O-])=C([C@H]3CCCO3)S[C@H]12.[Na+]` [FAROPENEM SODIUM], the minimal inhibitory concentration (MIC) is 25 µg/mL in the experiment on Citrobacter freundii; less than 0.025 µg/mL with Bacillus subtilis; 0.1 µg/mL in the experiment with Escherichia coli [1]; 0.1 µg/mL against Escherichia coli [2]; 1.56 µg/mL with Enterobacter cloacae; 0.05 µg/mL in the experiment on Staphylococcus aureus [3]. Besides, the minimal inhibitory concentration (MIC) in the experiment with Staphylococcus aureus [4] is greater than 100 µg/mL; in the experiment on Proteus vulgaris, 3.13 µg/mL; against Enterococcus faecalis, 0.78 µg/mL; in the experiment on Pseudomonas aeruginosa, greater than 100 µg/mL; against Klebsiella pneumoniae it was 0.2 µg/mL; in the experiment with Serratia marcescens it was 6.25 µg/mL.

With `C[C@@H](O)[C@H]1C(=O)N2C(C(=O)O)=C([C@H]3CCCO3)S[C@H]12` [FAROPENEM], the MIC was greater than 100 µg/mL in the experiment on Citrobacter freundii; 0.05 µg/mL (≈ 0.175 µM) in the experiment on Bacillus subtilis; 0.78 µg/mL (≈ 2.73 µM) with Escherichia coli [1]; 25 µg/mL (≈ 87.6 µM) in the experiment with Escherichia coli [2]; 100 µg/mL (≈ 350 µM) with Enterobacter cloacae; 0.78 µg/mL (≈ 2.73 µM) in the experiment on Staphylococcus aureus [3]. Besides, the minimal inhibitory concentration (MIC) in the experiment with Staphylococcus aureus [4] was 25 µg/mL (≈ 87.6 µM); against Proteus vulgaris, 1.56 µg/mL (≈ 5.47 µM); against Enterococcus faecalis, 0.39 µg/mL (≈ 1.37 µM); against Pseudomonas aeruginosa, greater than 100 µg/mL; with Klebsiella pneumoniae, 0.78 µg/mL (≈ 2.73 µM); against Serratia marcescens, 25 µg/mL (≈ 87.6 µM).

Broadly, the MIC is the lowest concentration found to suppress growth. Low readings indicate greater potency, high ones weaker potency.
